Experimental data: ChEMBL document CHEMBL1128248, “C-9 and N-substituted analogs of cis-(3aR)-(-)-2,3,3a,4,5,9b-hexahydro-3- propyl-1H-benz[e]indole-9-carboxamide: 5-HT1A receptor agonists with various degrees of metabolic stability” (J Med Chem, 1995)
The source made the active and inactive calls. The calls are words filed in the database; no cut-off is given here.

Experiments:
[1] = tested on: Rattus norvegicus; assay: In vivo effects on DA (dopamine) synthesis in corps striatum was reported after subcutaneous administration to reserpinized rats; inactive at a dose of 12.5; type: functional, organism-based
Method in brief: (§1)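 Male Sprague–Dawley rats (200–300 g) given reserpine 5 mg/kg sc 18 h before; compounds sc in neck region, 5 mL/kg. DOPA accumulation in striatum or cortex measured by HPLC with electrochemical detection.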

[2] = tested on: Rattus norvegicus; assay: in vivo effects on DA (dopamine) synthesis in cortex was reported after subcutaneous administration to reserpinized rats; inactive at a dose of 12.5; type: functional, organism-based; method in brief: as §1
[3] = biological target: T1, 5-hydroxytryptamine receptor 1A (Rattus norvegicus, UniProt P19327); assay: In vitro displacement of radioactively labeled ligand [3H]8-OH-DPAT from 5-hydroxytryptamine 1A receptor site in CHO cells; type: cell-based
T1 sequence (P19327 whole entry): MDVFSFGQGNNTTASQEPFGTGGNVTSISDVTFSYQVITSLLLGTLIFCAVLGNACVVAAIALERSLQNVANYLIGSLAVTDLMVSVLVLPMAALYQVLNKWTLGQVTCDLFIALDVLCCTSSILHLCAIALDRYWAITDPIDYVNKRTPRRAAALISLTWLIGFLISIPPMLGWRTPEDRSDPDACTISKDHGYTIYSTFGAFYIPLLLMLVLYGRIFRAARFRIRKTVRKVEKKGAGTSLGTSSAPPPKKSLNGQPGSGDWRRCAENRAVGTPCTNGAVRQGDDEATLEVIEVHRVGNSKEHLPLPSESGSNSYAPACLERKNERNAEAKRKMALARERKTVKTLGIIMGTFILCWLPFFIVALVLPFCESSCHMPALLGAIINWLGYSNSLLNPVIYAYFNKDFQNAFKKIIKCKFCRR

[4] = tested on: Rattus norvegicus; assay: (§2) 5-HTP accumulation in limbic system was determined in vivo; type: functional
Method in brief: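 Male Sprague–Dawley rats (200–300 g) pretreated with reserpine 5 mg/kg sc 18 h beforehand; test drug given sc in neck, 5 mL/kg, neutral pH. 5-HTP in limbic system measured by HPLC with electrochemical detection.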

[5] = biological target: D(2) dopamine receptor (Rattus norvegicus, UniProt P61169); assay: Displacement of [3H]U-86170 from Dopamine receptor D2
D(2) dopamine receptor, sequence (P61169 whole entry): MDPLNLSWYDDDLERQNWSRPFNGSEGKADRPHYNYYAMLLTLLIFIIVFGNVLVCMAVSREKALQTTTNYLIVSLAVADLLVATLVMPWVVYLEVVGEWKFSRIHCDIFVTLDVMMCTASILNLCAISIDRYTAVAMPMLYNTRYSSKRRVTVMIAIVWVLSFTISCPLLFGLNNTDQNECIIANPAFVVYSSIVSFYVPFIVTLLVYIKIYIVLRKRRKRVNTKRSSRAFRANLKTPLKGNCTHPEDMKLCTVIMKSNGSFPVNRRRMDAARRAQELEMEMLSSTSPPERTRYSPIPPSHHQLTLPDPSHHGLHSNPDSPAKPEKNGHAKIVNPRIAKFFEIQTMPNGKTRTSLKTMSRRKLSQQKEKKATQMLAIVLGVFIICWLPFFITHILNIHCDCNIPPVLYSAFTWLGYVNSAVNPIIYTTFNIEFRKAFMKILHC
Method in brief: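 Competition binding at cloned D2 receptors expressed in CHO-K1 cells, using the agonist [3H]U86170 (62 Ci/mmol, 2 nM) against 11 dilutions of test compound. IC50 was fitted to a one-site model by nonlinear least squares. Ki was obtained with the Cheng–Prusoff equation.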

[6] = species: Rattus norvegicus; assay: (§3) In vitro metabolic stability of the test compound was evaluated after incubation in the presence of freshly isolated rat hepatocytes; type: functional, Hepatocyte; design: reference not given here
Method in brief: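 Rat hepatocytes were isolated by modified collagenase perfusion and incubated as suspensions (5 million cells/mL) with each compound at three concentrations. Parent loss was followed by HPLC. Initial rates gave apparent Vmax and Km by direct linear plot, with CLint = Vmax/Km. Stability is expressed relative to a reference compound incubated at the same time.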

[7] = tested on: Rattus norvegicus; assay: uM/kg); type: ADME, organism-based; settings: in vivo
Method in brief: (§4)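 Male Sprague–Dawley rats got reserpine 5 mg/kg sc in the neck 18 h before testing. Compound was given sc in the neck (5 mL/kg), and rats were placed singly in photocell motility meters. Accumulated counts were recorded over 30 min, mean ± SEM, n = 4, with Student's t test against reserpinized controls. Testing ran 9 a.m.–1 p.m.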

[8] = tested on: Rattus norvegicus; assay: postsynaptic effects was assessed by the increase in the locomotor activity (reversal of reserpine induced hypokinesia) during a 30 min period after subcutaneous administration using photocell motility meters at the dose of 0.8(micr oM/kg); type: ADME, organism-based; settings: in vivo, sc, 0.5 h
Method in brief: (§5)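 Reserpine 5 mg/kg sc was given 18 h before testing to male Sprague–Dawley rats. Test drug was given sc in the neck, and rats were placed singly in photocell motility meters. Accumulated counts were recorded over 30 min (mean, n = 4), with gross behaviour observed throughout. Student's t test was applied.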

[9] = tested on: Rattus norvegicus; assay: as §2; type: functional; remark: listed apart in the source
Method in brief: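 Male Sprague–Dawley rats (200–300 g), pretreated with reserpine 5 mg/kg sc 18 h before. Test drug given sc. 5-HTP measured in limbic brain tissue by HPLC with electrochemical detection. Dose–response curves were built from four to six dose levels (n = 4) for each substance and brain area. ED50 reported in μmol/kg sc.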

[10] = tested on: Rattus norvegicus; assay: in vivo effects on DA (dopamine) synthesis in cortex was reported after subcutaneous administration to reserpinized rats; inactive at a dose of 2.1; type: functional, organism-based
[11] = tested on: Rattus norvegicus; assay: In vivo effects on DA (dopamine) synthesis in corps striatum was reported after subcutaneous administration to reserpinized rats; inactive at a dose of 2.1; type: functional, organism-based
[12] = species: Rattus norvegicus; assay: as §3; type: ADME, Hepatocyte
Method in brief: (§6)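 Rat hepatocytes were prepared by a modified collagenase perfusion method. Each compound was incubated at three concentrations in suspension at 5 million cells/mL. Initial rates were analysed by direct linear plot to give apparent Vmax and Km, and CLint = Vmax/Km. Rates were measured by HPLC and expressed relative to a reference compound incubated at the same time.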

[13] = tested on: Rattus norvegicus; assay: In vivo effects on DA (dopamine) synthesis in corps striatum was reported after subcutaneous administration to reserpinized rats; inactive at a dose of 50; type: functional, organism-based; method in brief: as §1
[14] = tested on: Rattus norvegicus; assay: in vivo effects on DA (dopamine) synthesis in cortex was reported after subcutaneous administration to reserpinized rats; inactive at a dose of 50; type: functional, organism-based; method in brief: as §1
[15] = tested on: Rattus norvegicus; assay: postsynaptic effects was assessed by the increase in the locomotor activity (reversal of reserpine induced hypokinesia) during a 30 min period after subcutaneous administration using photocell motility meters at the dose of 10(micro M/kg); type: ADME, organism-based; settings: in vivo, sc, 0.5 h; method in brief: as §4
[16] = tested on: Rattus norvegicus; assay: postsynaptic effects was assessed by the increase in the locomotor activity (reversal of reserpine induced hypokinesia) during a 30 min period after subcutaneous administration using photocell motility meters at dose of 12.5 (uM /kg); type: functional; method in brief: as §4
[17] = tested on: Rattus norvegicus; assay: postsynaptic effects was assessed by the increase in the locomotor activity (reversal of reserpine induced hypokinesia) during a 30 min period after subcutaneous administration using photocell motility meters at the dose of 3.1(micr oM/kg); type: ADME, organism-based; settings: in vivo, sc, 0.5 h; method in brief: as §5
[18] = tested on: Rattus norvegicus; assay: in vivo effects on DA (dopamine) synthesis in cortex was reported after subcutaneous administration to reserpinized rats; inactive at a dose of 3.1; type: functional, organism-based
[19] = tested on: Rattus norvegicus; assay: In vivo effects on DA (dopamine) synthesis in corps striatum was reported after subcutaneous administration to reserpinized rats; inactive at a dose of 3.1; type: functional, organism-based
[20] = tested on: Rattus norvegicus; assay: In vivo effects on DA (dopamine) synthesis in corps striatum was reported after subcutaneous administration to reserpinized rats; inactive at a dose of 100; type: functional, organism-based
[21] = tested on: Rattus norvegicus; assay: in vivo effects on DA (dopamine) synthesis in cortex was reported after subcutaneous administration to reserpinized rats; inactive at a dose of 100; type: functional, organism-based
[22] = tested on: Rattus norvegicus; assay: postsynaptic effects was assessed by the increase in the locomotor activity (reversal of reserpine induced hypokinesia) during a 30 min period after subcutaneous administration using photocell motility meters at the dose of 12.5(mic roM/kg); type: ADME, organism-based; settings: in vivo, sc, 0.5 h; method in brief: as §5
[23] = species: Rattus norvegicus; assay: In vitro metabolic stability of the test compound was evaluated after incubation in the presence of freshly isolated rat hepatocytes; Metabolic stability NT = not tested; type: functional, Hepatocyte; method in brief: as §6
[24] = tested on: Rattus norvegicus; assay: postsynaptic effects was assessed by the increase in the locomotor activity (reversal of reserpine induced hypokinesia) during a 30 min period after subcutaneous administration using photocell motility meters at the dose of 50(micro M/kg); type: ADME, organism-based; settings: in vivo, sc, 0.5 h; method in brief: as §5

Structure (SMILES) | Ki [3] | Ki [5] | Metabolic stability [6] | other results
C=CCN1CC[C@H]2c3c(cccc3C(N)=O)CC[C@H]21 | 1.5 nM | > 1000 nM | 1 | ED50 [1]: inactive; ED50 [2]: inactive; ED50 [4]: 0.04 µmol/kg; Locomotor activity [7]: 215
CCCN1CC[C@H]2c3c(cccc3C(C)=O)CC[C@H]21 | 0.4 nM | 91 nM | 0.13 | Locomotor activity [8]: 115; ED50 [9]: 0.0125 µmol/kg; ED50 [10]: inactive; ED50 [11]: inactive
CC(C)=CCN1CC[C@H]2c3c(Br)cccc3CC[C@H]21 | 266 nM | 18 nM |  | Metabolic stability [12]: 0.21
CCCNC(=O)c1cccc2c1[C@@H]1CCN(CCC)[C@@H]1CC2 | 52 nM | > 1000 nM |  | ED50 [13]: inactive; ED50 [14]: inactive; ED50 [9]: 4 µmol/kg; Locomotor activity [15]: 58
CCCN1CC[C@H]2c3c(cccc3C(N)=O)CC[C@H]21 | 1.9 nM | > 1630 nM | 1 | ED50 [13]: inactive; ED50 [14]: inactive; ED50 [4]: 0.28 µmol/kg; Locomotor activity [16]: 249
CC(C)CN1CC[C@H]2c3c(cccc3C(N)=O)CC[C@H]21 | 42 nM | > 1000 nM | 0.23 | 
CCCC(=O)c1cccc2c1[C@@H]1CCN(CCC)[C@@H]1CC2 | 0.7 nM | 22 nM | 0.05 | Locomotor activity [17]: 631; ED50 [18]: inactive; ED50 [19]: inactive; ED50 [9]: 0.26 µmol/kg
CCCN(CCC)C(=O)c1cccc2c1[C@@H]1CCN(CCC)[C@@H]1CC2 | 434 nM | > 1000 nM |  | 
CCN1CC[C@H]2c3c(cccc3C(N)=O)CC[C@H]21 | 23 nM | > 1000 nM | 1.5 | ED50 [9]: 2 µmol/kg; ED50 [20]: inactive; ED50 [21]: inactive; Locomotor activity [22]: 13
NC(=O)c1cccc2c1[C@@H]1CCN(CCCF)[C@@H]1CC2 | 3.9 nM | > 1000 nM | 0.68 | 
CC(C)=CCN1CC[C@H]2c3c(cccc3C(N)=O)CC[C@H]21 | 271 nM | > 1000 nM |  | Metabolic stability [23]: 0
CCN1CC[C@H]2c3c(Br)cccc3CC[C@H]21 | 11 nM | 34 nM |  | 
COCCN1CC[C@H]2c3c(Br)cccc3CC[C@H]21 | 97 nM | 252 nM |  | 
CCCCN1CC[C@H]2c3c(Br)cccc3CC[C@H]21 | 45 nM | 75 nM |  | 
C=CCNC(=O)c1cccc2c1[C@@H]1CCN(CCC)[C@@H]1CC2 | 2.2 nM | > 1000 nM | 0.4 | Locomotor activity [24]: 82; ED50 [13]: inactive; ED50 [14]: inactive; ED50 [4]: 0.8 µmol/kg
